# Bioassay records as filed in PubChem BioAssay.
# TRPC4 inh = inhibitors of mouse TRPC4 channel, primary screen, Fluo4 calcium, HEK293 TRPC4beta/mu-opioid cells; Short transient receptor potential channel 4 (Mus musculus), Q9QUQ5; DAMGO-evoked Fluo4 calcium flux; stronger effect = lower value; B-score at 10 µM; actives 0.39% (n = 300,000); AID 2247, 2010;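 active means B-score over 3 SD under the library average, no early fluorescence shift, positive overall ratio signal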
# Target sequence (Q9QUQ5 whole entry, looked up): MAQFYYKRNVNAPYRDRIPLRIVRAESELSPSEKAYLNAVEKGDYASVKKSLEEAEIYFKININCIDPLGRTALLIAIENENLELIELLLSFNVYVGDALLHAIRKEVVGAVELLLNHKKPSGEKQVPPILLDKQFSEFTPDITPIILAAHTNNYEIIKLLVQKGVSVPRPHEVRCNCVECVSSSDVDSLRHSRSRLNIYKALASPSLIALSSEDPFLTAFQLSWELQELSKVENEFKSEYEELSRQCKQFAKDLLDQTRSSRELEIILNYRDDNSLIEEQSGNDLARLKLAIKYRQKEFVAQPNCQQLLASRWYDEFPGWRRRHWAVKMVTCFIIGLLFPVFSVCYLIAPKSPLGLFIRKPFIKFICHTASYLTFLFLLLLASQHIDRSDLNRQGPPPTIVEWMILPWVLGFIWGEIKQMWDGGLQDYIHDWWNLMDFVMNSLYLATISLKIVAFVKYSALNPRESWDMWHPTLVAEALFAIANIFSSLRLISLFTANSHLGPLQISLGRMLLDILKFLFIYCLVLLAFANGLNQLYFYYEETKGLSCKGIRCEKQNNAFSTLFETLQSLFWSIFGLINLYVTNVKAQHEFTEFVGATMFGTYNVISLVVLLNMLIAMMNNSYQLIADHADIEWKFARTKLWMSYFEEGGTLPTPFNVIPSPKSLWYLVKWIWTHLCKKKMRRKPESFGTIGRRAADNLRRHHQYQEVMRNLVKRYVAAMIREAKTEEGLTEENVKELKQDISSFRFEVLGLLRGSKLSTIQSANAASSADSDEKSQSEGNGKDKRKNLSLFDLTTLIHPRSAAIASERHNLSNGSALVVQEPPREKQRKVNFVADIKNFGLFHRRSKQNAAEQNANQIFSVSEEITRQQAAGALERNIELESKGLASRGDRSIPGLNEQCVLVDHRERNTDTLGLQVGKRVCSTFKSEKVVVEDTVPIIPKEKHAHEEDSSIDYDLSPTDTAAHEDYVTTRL
#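 Test system – stable TRPC4beta/mu-opioid receptor HEK293 cells · Probe or stimulus – DAMGO, a submaximal dose followed by a maximal one · Dosing – one concentration per compound · Signal – Fluo4 calcium fluorescence by kinetic imaging, 5 s 1 Hz baseline · Evaluation – per-well B score of integrated baseline-normalized Fluo4 ratio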
# TRPC6 inhibitor = mouse TRPC6 channel inhibitors, primary screen, cell-based, HEK293, membrane potential dye | actives 1.1% (n = 310,000) | B-score at 10 µM | AID 2553, 2010 | Short transient receptor potential channel 6 (Mus musculus), Q61143 | ACh-evoked depolarization; stronger effect = lower value;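 active means B-score under library mean minus 3 SD, initial fluorescence not abnormally high, positive integrated signal ratio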;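 further: B-score derived from integrated fluorescence ratio over the kinetic read; more negative B-score means stronger inhibition of depolarization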
# TRPC4 PAM = positive allosteric modulators of TRPC4, primary screen, cell-based, mouse TRPC4beta, HEK293 mu-opioid, Fluo-4 calcium. Short transient receptor potential channel 4 (Mus musculus), Q9QUQ5. DAMGO EC20, Fluo-4 Ca2+ flux; stronger effect = higher value. B-score at 10 µM. actives 0.42% (n = 310,000);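 active means B-score of calcium response area above 5 SD of library B-scores, with initial fluorescence ratio within 5 SD of library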;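 further: B-score of integrated fluorescence ratio over time as area under calcium response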
# TRPC6 activator = mouse TRPC6 channel activators, primary screen, cell-based, HEK293, membrane potential dye. Short transient receptor potential channel 6 (Mus musculus), Q61143. HEK293-TRPC6 membrane potential dye fluorescence; stronger effect = higher value. B-score at 10 µM. actives 0.13% (n = 310,000);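 active means B-score of the integrated fluorescence ratio above library mean plus 3 SD, and starting fluorescence ratio within library mean plus 5 SD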;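 further: higher score means more depolarization so channel activation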
# TRPC4 act = activators of mouse TRPC4 channel, primary screen, Fluo4 calcium, HEK293 TRPC4beta/mu-opioid cells | B-score at 10 µM | Short transient receptor potential channel 4 (Mus musculus), Q9QUQ5 | Fluo4 calcium fluorescence; stronger effect = higher value | actives 0.49% (n = 310,000);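 active means B-score above 5 SD of library B-scores, and initial fluorescence ratio not above library mean plus 5 SD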;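 further: positive B-score marks a calcium rise read as TRPC4 activation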
#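 Material: TRPC4beta and mu-opioid receptor HEK293 stable cells | Incubation: 45 min room-temperature Fluo4 loading, 110 s read | Detection: Kinetic Fluo4 calcium fluorescence | Measure: Integrated baseline-normalised fluorescence ratio, converted to per-well B score | Benchmarks: Low control buffer alone, high control maximal DAMGO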
# TRPC4 sel inh 2 = second selectivity test of TRPC6 inhibitors: effect on mouse TRPC4 | shares compounds with TRPC6 inhibitor | HEK293 TRPC4/MOR, membrane potential dye fluorescence; channel activated by saturating DAMGO dose | inhibition, % at 10 µM | actives 42% (n = 920) | AID 2776;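 active means compounds whose fluorescence signal differed from control wells by over 3 SD, either direction, in both duplicate plates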
# TRPC4 spec = mouse TRPC4 modulation by TRPC6 hits, confirmation, selectivity assay for TRPC6 inhibitor project, cell-based, HEK293 TRPC4/mu-opioid, membrane potential dye | shares compounds with TRPC6 inhibitor | membrane potential fluorescence | activity change, negative = inhibition, % at 10 µM | actives 61% (n = 920) | AID 2777, 2010;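 active means rise or fall in signal beyond 3 SD of buffer-only wells in both replicate plates, either sign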;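 further: integrated kinetic ratio of fluorescence range over baseline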
# HEK293 MPD ctr 2-1 = nonspecific membrane potential effects, parental HEK293, confirmation, counter-screen for TRPC6 inhibitor project, cell-based, second counter screen; actives 31% (n = 920); shares compounds with TRPC6 inhibitor; parental HEK293 membrane potential dye fluorescence; maximal acetylcholine challenge after compound addition; signal change vs control, % at 10 µM;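 active means membrane potential signal moving either way by over 3 SD of the maximum-effect control, in both duplicate plates, meaning non-specific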
# HEK293 MPD ctr-1 = membrane potential modulation in parental HEK293, confirmation, counter-screen for TRPC6 inhibitor project, cell-based; membrane potential signal change, % at 10 µM; parental HEK293 membrane potential dye fluorescence; shares compounds with TRPC6 inhibitor; AID 2780, 2010; actives 60% (n = 920);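 active means membrane potential signal shifting up or down by more than 3 SD of buffer-only wells, on both duplicate plates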
# HEK293 MPD ctr-2 = parental HEK293 membrane potential modulation, confirmation, counter-screen for TRPC6 modulator project, cell-based | shares compounds with TRPC6 inhibitor | membrane potential dye fluorescence | actives 51% (n = 2,400) | membrane potential signal change, % at 10 µM;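 active means membrane potential signal moves up or down beyond 5 SD from buffer-only wells, on both duplicate plates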
# HEK293 MPD ctr 2-2 = second counter-screen for TRPC6 modulators: effect in parental HEK293 cells. shares compounds with TRPC6 inhibitor. membrane potential dye fluorescence; after compound, maximal acetylcholine stimulation. inhibition, % at 10 µM. actives 14% (n = 2,400);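 active means membrane potential signal drops by more than 5 SD from the mean control signal, in both duplicate plates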;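 further: plate controls were acetylcholine ECmax control wells for no effect and buffer only wells for full effect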
# TRPC4/MOR mod = TRPC4 modulation by TRPC6 hit compounds, confirmation, selectivity assay for TRPC6 modulator project, cell-based, HEK293 TRPC4/mu-opioid, membrane potential dye, mouse. shares compounds with TRPC6 inhibitor. membrane potential fluorescence. percent change from control (negative = decrease, positive = increase), % at 10 µM. actives 69% (n = 2,400);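 active means membrane potential signal moved up or down beyond 5 SD of buffer control wells, in both duplicate plates, actives on both sides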;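 further: plate controls were assay buffer wells for no effect and DAMGO maximal-effect wells for full effect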
# TRPC4/MOR inh 2 = second selectivity test of TRPC6 modulators against mouse TRPC4. shares compounds with TRPC6 inhibitor. HEK293 TRPC4/mu-opioid, membrane potential dye fluorescence; stimulated with maximal-effect DAMGO. inhibition, % at 10 µM. actives 55% (n = 2,400). AID 488928;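 active means drop in membrane potential signal beyond 5 SD of the control wells in both duplicate plates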;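 further: TRPC4 counter screen for TRPC6 hits run under conditions tuned for TRPC6 not TRPC4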
# TRPC6 inh conf = mouse TRPC6 channel inhibitors, confirmation, HEK293 cells, membrane potential dye, duplicate | actives 43% (n = 3,300) | inhibition, % at 10 µM | ACh-evoked depolarization | AID 488960, 2010 | shares compounds with TRPC6 inhibitor;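 active means fluorescence ratio falls more than 5 SD below the full-stimulation control mean, in both duplicate runs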;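 further: integrated fluorescence ratio of peak minus minimum over baseline after agonist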
# TRPC6 act conf = mouse TRPC6 channel activators, confirmation, HEK293 cells, membrane potential dye, duplicate. shares compounds with TRPC6 inhibitor. HEK293-TRPC6 membrane potential dye fluorescence, FDSS. activation, % at 10 µM. actives 11% (n = 2,800). AID 488961, 2010;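 active means ratio signal rise beyond 5 SD above unstimulated control wells' mean, seen in both duplicate runs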;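 further: plate controls were buffer EC0 wells for no effect and acetylcholine ECmax response for full effect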
# Starred values were filed as active, the others as inactive; i = inactive; nt = no result given. Shown are actives, neighbours in structure and some others; about 2.3% of the full set was active somewhere.
SMILES,TRPC4 inh,TRPC6 inhibitor,TRPC4 PAM,TRPC6 activator,TRPC4 act,HEK293 MPD ctr-2,HEK293 MPD ctr 2-2,TRPC4/MOR mod,TRPC4/MOR inh 2,TRPC6 inh conf,TRPC6 act conf,others
CN(CC(=O)Nc1cccc(F)c1)C(=O)c1ccc(COc2ccccc2)o1,i,i,i,i,i,nt,nt,nt,nt,nt,nt,
NS(=O)(=O)c1ccc(N/N=C/c2ccc(C(=O)O)cc2)c([N+](=O)[O-])c1,i,i,i,i,i,nt,nt,nt,nt,nt,nt,
COc1cc(/C=C2\SC(=S)N(NS(=O)(=O)c3ccccc3)C2=O)ccc1O,i,i,i,15*,i,490%*,74%*,64%*,i,i,57%*,
CN1CCC(NC(=O)c2ccncc2)CC1,i,i,i,i,i,nt,nt,nt,nt,nt,nt,
CCN(CC)CC#CC(O)(c1ccccc1)c1ccccc1,i,-14*,i,i,i,nt,nt,nt,nt,80%*,i,TRPC4 sel inh 2=i;TRPC4 spec=1.8%*;HEK293 MPD ctr 2-1=-31%*;HEK293 MPD ctr-1=5.0%*
CN(C)CCCNc1nc(-c2ccc(Cl)cc2)nc2ccccc12,i,-7.7*,i,i,i,nt,nt,nt,nt,70%*,i,TRPC4 sel inh 2=53%*;TRPC4 spec=-31%*;HEK293 MPD ctr 2-1=34%*;HEK293 MPD ctr-1=-414%*
Cc1ccc(NC(=O)CN(C)C(=O)Cn2ccsc2=N)cc1,i,i,i,i,i,nt,nt,nt,nt,nt,nt,
COCCNC(=O)Cn1c(=O)n(CCCC(=O)NCc2ccc3c(c2)OCO3)c(=O)c2sccc21,i,i,i,i,i,nt,nt,nt,nt,nt,nt,
